Assay results as given in ChEMBL document CHEMBL1125581 (J Med Chem, 1991).

Assays:
[1] = molecular target: T1, Muscarinic acetylcholine receptor M1 (Rattus norvegicus, UniProt P08482); assay: Inhibition of binding of [3H]N-methylscopolamine to muscarinic acetylcholine receptor M1 of transfected rat A9L cells.; format: cell-based
T1 sequence (P08482 whole entry): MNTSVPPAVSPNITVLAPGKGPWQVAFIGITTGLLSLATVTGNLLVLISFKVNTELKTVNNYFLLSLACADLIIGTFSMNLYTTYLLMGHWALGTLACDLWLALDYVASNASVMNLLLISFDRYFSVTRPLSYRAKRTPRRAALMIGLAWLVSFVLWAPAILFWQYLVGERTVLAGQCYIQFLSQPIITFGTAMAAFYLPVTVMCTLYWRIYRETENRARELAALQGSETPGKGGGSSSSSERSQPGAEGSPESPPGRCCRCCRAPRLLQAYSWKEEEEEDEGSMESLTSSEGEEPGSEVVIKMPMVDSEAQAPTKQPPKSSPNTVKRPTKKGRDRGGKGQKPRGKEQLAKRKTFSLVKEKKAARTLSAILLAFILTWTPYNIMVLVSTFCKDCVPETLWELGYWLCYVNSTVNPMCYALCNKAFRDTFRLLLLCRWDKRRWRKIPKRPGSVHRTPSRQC

[2] = molecular target: T2, Muscarinic acetylcholine receptor M2 (Rattus norvegicus, UniProt P10980); assay: Inhibition of binding of [3H]N-methylscopolamine to muscarinic acetylcholine receptor M2 of rat heart tissue membrane.; format: tissue-based
T2 sequence (P10980 whole entry): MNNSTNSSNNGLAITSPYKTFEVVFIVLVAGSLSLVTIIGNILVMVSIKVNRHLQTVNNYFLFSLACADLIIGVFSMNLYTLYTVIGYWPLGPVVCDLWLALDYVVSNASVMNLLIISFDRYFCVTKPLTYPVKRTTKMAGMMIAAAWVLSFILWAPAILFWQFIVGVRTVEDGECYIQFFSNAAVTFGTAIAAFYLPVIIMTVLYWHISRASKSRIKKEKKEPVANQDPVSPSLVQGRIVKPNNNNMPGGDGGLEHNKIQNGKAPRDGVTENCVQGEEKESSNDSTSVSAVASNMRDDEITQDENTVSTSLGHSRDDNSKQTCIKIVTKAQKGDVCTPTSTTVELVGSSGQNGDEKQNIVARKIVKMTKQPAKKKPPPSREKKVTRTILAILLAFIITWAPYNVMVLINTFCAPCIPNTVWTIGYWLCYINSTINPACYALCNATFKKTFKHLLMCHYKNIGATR
In short: (§1)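 Rat heart membranes (150–300 μg protein) incubated 90 min at 37 °C in DMEM-Hepes with 0.5 nM [3H]NMS and varied unlabeled analogue concentrations. Bound radioligand collected by rapid GF/B filtration, washed with ice-cold 0.9% NaCl, and scintillation counted. Nonspecific binding with 1 μM atropine subtracted. Ki values come from one to three determinations, each in triplicate.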

[3] = molecular target: Muscarinic acetylcholine receptor M3 (Rattus norvegicus, UniProt P08483); assay: Inhibition of binding of [3H]N-methylscopolamine to muscarinic acetylcholine receptor M3 of transfected rat A9L cells.; format: cell-based
Sequence of Muscarinic acetylcholine receptor M3 (P08483 whole entry): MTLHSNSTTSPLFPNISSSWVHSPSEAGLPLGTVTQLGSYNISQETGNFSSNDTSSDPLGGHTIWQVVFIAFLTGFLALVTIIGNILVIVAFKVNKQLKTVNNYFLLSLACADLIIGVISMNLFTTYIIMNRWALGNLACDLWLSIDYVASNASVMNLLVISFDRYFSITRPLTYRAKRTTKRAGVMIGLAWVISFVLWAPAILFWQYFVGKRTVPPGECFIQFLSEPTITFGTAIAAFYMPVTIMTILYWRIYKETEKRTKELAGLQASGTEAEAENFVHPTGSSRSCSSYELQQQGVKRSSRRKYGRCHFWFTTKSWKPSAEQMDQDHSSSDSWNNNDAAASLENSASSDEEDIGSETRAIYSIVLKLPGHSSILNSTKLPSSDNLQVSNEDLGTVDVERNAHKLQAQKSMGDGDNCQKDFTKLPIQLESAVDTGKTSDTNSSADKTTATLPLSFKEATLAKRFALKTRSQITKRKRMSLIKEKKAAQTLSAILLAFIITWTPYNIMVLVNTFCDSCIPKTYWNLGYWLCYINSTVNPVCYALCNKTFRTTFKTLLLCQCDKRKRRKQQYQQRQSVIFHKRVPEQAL

[4] = molecular target: T2, Muscarinic acetylcholine receptor M2; assay: Inhibition of binding of [3H]N-Methyl-scopolamine to Muscarinic acetylcholine receptor M2 of rat heart tissue membranes.; format: cell membranes, Membrane; in short: as §1
[5] = molecular target: T1, Muscarinic acetylcholine receptor M1; assay: Inhibition of binding of [3H]N-Methyl-scopolamine to Muscarinic acetylcholine receptor M1 of transfected A9L cells.; format: cell-based
In short: (§2)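 Confluent A9L (transfected m1/m3) or NG108-15 (m4) cultures were lysed in 2 mM Tris-HCl pH 7.1/1 mM EDTA, 30 min, 2 °C, then homogenized. Crude membranes were spun at 50000g. Membranes (150–300 μg protein) were incubated with 0.5 nM [3H]NMS and varied analogue in DMEM-Hepes for 90 min at 37 °C, then filtered. Nonspecific binding was set with 1 μM atropine. Ki values are from 1–3 triplicate determinations.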

[6] = molecular target: T3, Muscarinic acetylcholine receptor M4 (Rattus norvegicus, UniProt P08485); assay: Inhibition of binding of [3H]N-Methyl-scopolamine to muscarinic acetylcholine receptor M4 of rat […] NG108-15 cells; format: cell-based
T3 sequence (P08485 whole entry): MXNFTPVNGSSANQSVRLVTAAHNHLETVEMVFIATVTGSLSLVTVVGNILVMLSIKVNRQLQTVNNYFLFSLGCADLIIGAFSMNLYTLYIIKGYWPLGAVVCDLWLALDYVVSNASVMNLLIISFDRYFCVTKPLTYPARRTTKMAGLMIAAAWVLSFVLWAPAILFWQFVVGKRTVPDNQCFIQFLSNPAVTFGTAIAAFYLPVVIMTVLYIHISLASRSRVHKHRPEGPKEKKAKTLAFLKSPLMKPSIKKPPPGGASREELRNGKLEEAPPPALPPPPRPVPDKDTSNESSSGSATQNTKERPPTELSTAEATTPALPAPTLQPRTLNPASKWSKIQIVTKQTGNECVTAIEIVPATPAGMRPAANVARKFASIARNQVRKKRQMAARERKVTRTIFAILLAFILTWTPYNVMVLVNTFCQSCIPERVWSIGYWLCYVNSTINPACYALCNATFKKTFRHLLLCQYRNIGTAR

[7] = molecular target: T1, Muscarinic acetylcholine receptor M1; assay: The compound was tested for the inhibition of binding of [3H]N-Methyl-scopolamine to muscarinic acetylcholine receptor M1 of transfected A9L cells.; format: cell-based; in short: as §2

SMILES	Ki [1] [nM]	Ki [2] [nM]	Ki [3] [nM]	Ki [4] [nM]	Ki [5] [nM]	Ki [6] [nM]	Ki [7] [nM]
CSc1ccc2c(c1)C(=O)Nc1cccnc1N2C(=O)CN1CCN(C)CC1	4660	11000	3620				
CS(=O)(=O)N1CCN(CC(=O)N2c3ccccc3C(=O)Nc3cccnc32)CC1	> 100000	> 100000	> 100000			> 100000	
CCN(CC)CCCCCCCCCCN1CCN(CC(=O)N2c3ccccc3C(=O)Nc3cccnc32)CC1				13.5	3		
CC(C)(C)OC(=O)NCCNC(=O)c1ccc(CN2CCN(CC(=O)N3c4ccccc4C(=O)Nc4cccnc43)CC2)cc1		2500					
O=C1Nc2cccnc2N(C(=O)CN2CCN(CCCCN3C(=O)c4ccccc4C3=O)CC2)c2ccccc21	170	89	120			210	
CN1CCN(CC(=O)N2c3ccc(S(N)(=O)=O)cc3C(=O)Nc3cccnc32)CC1	> 30000	> 30000	> 30000				
NCCNC(=O)c1ccc(CN2CCN(CC(=O)N3c4ccccc4C(=O)Nc4cccnc43)CC2)cc1	1390	960	3650			1040	
O=C1Nc2cccnc2N(C(=O)CN2CCN(CCCCCN3C(=O)c4ccccc4C3=O)CC2)c2ccccc21	60	20					
CN1CCN(CC(=O)N2c3ccc(S(=O)(=O)NCCNC(=O)OC(C)(C)C)cc3C(=O)Nc3cccnc32)CC1	> 30000		> 30000				
O=C1Nc2cccnc2N(C(=O)CN2CCN(C(=S)Nc3ccccc3)CC2)c2ccccc21	> 100000	> 100000	> 100000			> 100000	
CC(C)(C)OC(=O)NCCCC(=O)NCCN1CCN(CC(=O)N2c3ccccc3C(=O)Nc3cccnc32)CC1	4800	3340	4100				
O=C1Nc2cccnc2N(C(=O)CN2CCN(CCCCCCN3C(=O)c4ccccc4C3=O)CC2)c2ccccc21				18	18		
O=C1Nc2cccnc2N(C(=O)CN2CCN(Cc3ccccc3)CC2)c2ccccc21	330	240	240			220	
COc1ccccc1CNCCCCCCCCCCN1CCN(CC(=O)N2c3ccccc3C(=O)Nc3cccnc32)CC1				22	3.3		
CC(=O)NCCNS(=O)(=O)c1ccc2c(c1)C(=O)Nc1cccnc1N2C(=O)CN1CCN(C)CC1	> 30000		> 30000				
O=C1Nc2cccnc2N(C(=O)CN2CCN(C(=O)c3ccccc3)CC2)c2ccccc21	> 100000	> 100000	> 100000			> 100000	
CN1CCN(CC(=O)N2c3ccc(S(=O)(=O)NCCN)cc3C(=O)Nc3cccnc32)CC1	> 30000		> 30000				
CN1CCN(CC(=O)N2c3ccccc3C(=O)N(CCCCCCC#N)c3cccnc32)CC1							8900
CN1CCN(CC(=O)N2c3cc(CO)ccc3C(=O)Nc3cccnc32)CC1	4400		4400				
CC(C)(C)OC(=O)NCCCCNC(=O)c1ccc(CN2CCN(CC(=O)N3c4ccccc4C(=O)Nc4cccnc43)CC2)cc1	1680	1090	3470				
O=C1Nc2cccnc2N(C(=O)CN2CCN(CCCN3C(=O)c4ccccc4C3=O)CC2)c2ccccc21	1810	840					
CC(C)(C)OC(=O)NCCC(=O)NCCN1CCN(CC(=O)N2c3ccccc3C(=O)Nc3cccnc32)CC1	13300	6060	6190				
CC(=O)NCCCCCCCCCCN1CCN(CC(=O)N2c3ccccc3C(=O)Nc3cccnc32)CC1				43	75		
Cc1scc2c1N(C(=O)CN1CCN(C)CC1)c1ccccc1NC2=O [TELENZEPINE]	1.8	50.3	6.9			17.4	

Continued, values first:

Ki [1] [nM]	Ki [2] [nM]	Ki [3] [nM]	Ki [4] [nM]	Ki [5] [nM]	Ki [6] [nM]	Ki [7] [nM]	SMILES
1170	5890						NCCCCCN1CCN(CC(=O)N2c3ccccc3C(=O)Nc3cccnc32)CC1
9530	6340	11500					NCCCC(=O)NCCN1CCN(CC(=O)N2c3ccccc3C(=O)Nc3cccnc32)CC1
			11.7	15.8			NCCCCCCCCCCN1CCN(CC(=O)N2c3ccccc3C(=O)Nc3cccnc32)CC1
> 100000	> 100000	> 100000			> 100000		CC(=O)N1CCN(CC(=O)N2c3ccccc3C(=O)Nc3cccnc32)CC1
37.1	21.4	46			23.2		CC(C)(C)OC(=O)NCCCCCCN1CCN(CC(=O)N2c3ccccc3C(=O)Nc3cccnc32)CC1
			57	66			NCCCCCCCN1CCN(CC(=O)N2c3ccccc3C(=O)Nc3cccnc32)CC1
			24	24			NCCCCCCCCCN1CCN(CC(=O)N2c3ccccc3C(=O)Nc3cccnc32)CC1
1310	1340						NCCCCCCN1CCN(CC(=O)N2c3ccccc3C(=O)Nc3cccnc32)CC1
1670	1370						C#CCN1CCN(CC(=O)N2c3ccccc3C(=O)Nc3cccnc32)CC1
			26	20			NCCCCCCCCN1CCN(CC(=O)N2c3ccccc3C(=O)Nc3cccnc32)CC1
3870	5120						NCCCN1CCN(CC(=O)N2c3ccccc3C(=O)Nc3cccnc32)CC1
5800	3200	9500					O=C1Nc2cccnc2N(C(=O)CN2CCN(CCO)CC2)c2ccccc21
39400	34500	> 100000					CC(=O)NCCC(=O)NCCN1CCN(CC(=O)N2c3ccccc3C(=O)Nc3cccnc32)CC1
9650	8820	10800					CC(=O)NCCCC(=O)NCCN1CCN(CC(=O)N2c3ccccc3C(=O)Nc3cccnc32)CC1
			50	52			CC(=O)NCCCCCCCCCN1CCN(CC(=O)N2c3ccccc3C(=O)Nc3cccnc32)CC1
1190	3040	1970			2840		NCCN1CCN(CC(=O)N2c3ccccc3C(=O)Nc3cccnc32)CC1
4340	5840	6650					NCCC(=O)NCCN1CCN(CC(=O)N2c3ccccc3C(=O)Nc3cccnc32)CC1
3080	1740						NCCCCN1CCN(CC(=O)N2c3ccccc3C(=O)Nc3cccnc32)CC1
670	2520	970			2570		CC(=O)NCCN1CCN(CC(=O)N2c3ccccc3C(=O)Nc3cccnc32)CC1
